Shown are actives, neighbours in structure and some others; about 2.6% of the full set was active somewhere.
Apaf1 inhib – blocks human Apaf-1 apoptosome activity | O14727 | reconstituted apoptosome caspase-3 activity, DEVD-Rh110 fluorescence | inhibition, % at 20 µM | actives 0.71% (n = 330,000); active means inhibition of at least 40% at 20 µM
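Assay system – apoptosome proteins · Medium – Hepes buffer, pH 7.5 · Also added – cytochrome c with DEVD-Rh110 · Timing – 30 min compound preincubation, 50 min activation, room temperature · Detection – Rh110 fluorescence, excitation 480 nm, emission 540 nm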
PAD4 inh – PAD4 (human) enzyme inhibition | actives 0.41% (n = 330,000) | inhibition, % at 6.36 µM | AID 485272 | Q9UM07 | recombinant PAD4, RCA probe fluorescence polarization;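 active means percent inhibition above a cutoff equal to the mean of all tested compounds plus 3 SD, cut at about 15% in these data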
Target sequence (Q9UM07 whole entry, looked up): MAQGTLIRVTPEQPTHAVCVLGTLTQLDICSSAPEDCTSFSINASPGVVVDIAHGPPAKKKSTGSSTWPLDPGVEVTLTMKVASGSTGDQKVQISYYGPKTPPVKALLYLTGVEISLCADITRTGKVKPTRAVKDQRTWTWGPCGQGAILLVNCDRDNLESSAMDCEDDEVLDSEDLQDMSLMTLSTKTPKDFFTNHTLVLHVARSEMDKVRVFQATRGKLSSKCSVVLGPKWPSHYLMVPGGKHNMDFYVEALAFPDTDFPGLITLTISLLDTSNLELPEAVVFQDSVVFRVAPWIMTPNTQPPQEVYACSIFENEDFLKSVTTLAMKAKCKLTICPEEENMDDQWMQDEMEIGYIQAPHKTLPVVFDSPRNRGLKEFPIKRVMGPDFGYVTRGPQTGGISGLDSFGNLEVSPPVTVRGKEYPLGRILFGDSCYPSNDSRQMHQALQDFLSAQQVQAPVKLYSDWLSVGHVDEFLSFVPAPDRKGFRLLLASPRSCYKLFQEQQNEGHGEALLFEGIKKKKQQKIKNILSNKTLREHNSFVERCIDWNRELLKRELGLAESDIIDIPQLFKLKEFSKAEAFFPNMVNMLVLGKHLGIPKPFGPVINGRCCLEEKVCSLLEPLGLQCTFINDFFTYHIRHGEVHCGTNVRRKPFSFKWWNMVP
TDP2 inh – TDP2 (human) inhibition, absorbance primary screen | O95551 | recombinant TDP2, T5PNP hydrolysis, p-nitrophenol absorbance 415 nm | inhibition, % at 12.8 µM | actives 0.34% (n = 370,000) | AID 720702;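 active means inhibition above the mean of all tested compounds plus 3 SD, set per campaign, cut at about 25% in these data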
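Read-out basis: percent inhibition. System: recombinant human TDP2. Buffer or medium: Mg2+-containing Tris-HCl buffer, pH 7.5. Repeats: single replicate. Timing: reaction 2 h, 37 °C. Benchmarks: high control without enzyme, low control DMSO plus TDP2. Probe or stimulus: 5 mM T5PNP. Doses: 12.8 µM only. Measured by: epi absorbance of p-nitrophenol freed from T5PNP by hydrolysis.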
PRMT1 FP inh – inhibitors of human PRMT1 | recombinant PRMT1, activity-based probe fluorescence polarization | inhibition, % at 2.79 µM | actives 1.3% (n = 370,000) | AID 652257;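 active means inhibition above about 21% made by adding two undisclosed values, limit read from the data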
GSTO1 counter – GSTO1 inhibition, counter-screen for RBBP9 inhibitors | P78417 | recombinant GSTO1, activity-based probe fluorescence polarization | inhibition, % at 5.96 µM | actives 1.1% (n = 300,000);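 active means inhibition above the campaign mean inhibition plus 3 SD, cut at about 35% in these data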
Apaf-1 inh conf2 – Apaf-1 inhibition, single-dose confirmed; actives 25% (n = 1,800); AID 504614; reconstituted apoptosome, caspase-3 DEVD-Rh110 fluorescence; shares compounds with Apaf1 inhib; inhibition, % at 20 µM;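 active means mean inhibition of at least 40% at 20 µM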
Rh110 quench – interferes with Rh110 fluorescence, flagging false Apaf-1 inhibitors | shares compounds with Apaf1 inhib | Rh110 fluorescence interference, quenched caspase reaction | activation (fluorescence interference), % at 20 µM | 1,800 tested, under 10 active;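 active means signal rise of 40% or more at 20 µM, treated as a fluorescence artifact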
Fluor interf inh – shows fluorescence interference in the Apaf-1 inhibitor assay format | fluorescence interference counterscreen, Apaf-1 assay format | IC50, µM | shares compounds with Apaf1 inhib | 460 tested, under 10 active; call rule not given here
Numbers stand for hits; . = inactive; / = no result shown.

SMILES | Apaf1 inhib | PAD4 inh | TDP2 inh | PRMT1 FP inh | GSTO1 counter | Apaf-1 inh conf2 | Rh110 quench | others
CCOC(=O)c1c(-c2cccs2)csc1N | . | . | . | . | . | / | /
COCc1ccc(CN2CCC(C(=O)Nc3cccc(-c4cccc(Cl)c4)c3)CC2)o1 | 49.3 | . | . | . | . | . | .
NC(=O)CSc1cn(Cc2ccc(F)cc2)c2ccccc12 | . | . | . | . | . | / | /
CCOc1cccc2sc(N(CCCN(C)C)C(=O)c3ccc(S(=O)(=O)N(C)Cc4ccccc4)cc3)nc12 | 62 | . | . | . | . | . | .
COc1cc(Cl)c(C)cc1NC(=O)c1cccc(OC)c1OC | . | . | . | . | . | / | /
CN1CCN(c2ccc(NC(=O)c3ccc(-c4ccc(Cl)cc4)o3)cc2)CC1 | 65 | . | . | . | . | . | .
CC(=O)c1ccc(NC(=O)CC2Nc3cccc4cccc(c34)NC2=O)cc1 (centres undefined) | 89 | . | . | . | 41 | . | .
Cn1c(=O)cc(OCCCC(=O)Nc2cc(Br)ccn2)c2ccccc21 | / | / | . | . | / | / | /
CC(C)(C)n1nnnc1C(c1ccccc1)N1CCN(c2c(Cl)cncc2Cl)CC1 (centres undefined) | / | / | . | . | / | / | /
O=S(=O)(c1cccs1)N1CCN(c2ccccc2)CC1 | . | . | . | . | . | / | /
CCC/C(=C1/c2ccccc2C(=O)N1c1ccccc1)c1ccc2c(c1)OCCO2 | . | . | . | . | / | / | /
c1ccc2c(C[C@@H]3CNCCN3CCC34CC5CC(CC(C5)C3)C4)cccc2c1 | 66 | . | . | . | / | . | .
O=P(CCCCCCCCCP(=O)(c1ccccc1)c1ccccc1)(c1ccccc1)c1ccccc1 | 53 | . | . | . | . | . | .
CC/C(=C(\c1ccc(O)cc1)c1ccc(OCCN(C)C)cc1)c1ccccc1 | 65 | . | . | . | . | . | .
CCCCCCCNC(=O)C1(CC2CC(c3ccc(Cl)cc3)=NO2)CCNCC1 (centres undefined) | 41 | . | . | . | . | . | .
C[C@@H]1[C@H]2[C@@H]3CC[C@@H](C3)[C@H]2CN[C@H]1c1cn(Cc2ccccc2)c2ccccc12 | 62 | . | . | . | / | . | .
CCN1C(=O)CC(c2ccccc2)N(C2CCCC2)c2nc(Nc3ccc(C(=O)NC4CCN(C)CC4)cc3OC)ncc21 (centres undefined) | 69.5 | . | / | / | / | . | .
O=C(O)c1ccc2c(c1)C(=O)N(c1cccc(S(=O)(=O)Nc3cccc(C(F)(F)F)c3)c1)C2=O | . | . | . | . | . | / | /
CC1(C(=O)CSc2ncn[nH]2)CCC(=O)O1 (centres undefined) | . | . | / | / | . | / | /
O=C(NCCN1CCC(n2c(=O)[nH]c3ccccc32)CC1)c1ccc(Cl)c(Cl)c1 | / | / | . | . | / | / | /
CCC1Nc2ncnc(N3CCN(c4ccccc4)CC3)c2N(Cc2ccccc2)C1=O (centres undefined) | 60 | . | . | . | / | . | .
COc1ccc(NC(=O)CCn2c(=S)[nH]c3ccccc3c2=O)cc1 | 85.7 | . | . | . | . | . | .
CCCCCCCNC(=O)C1(CC2CC(c3cccc(Br)c3)=NO2)CCNCC1 (centres undefined) | 46 | . | . | . | . | . | .
Cc1cc(NC(=O)CCCn2nc([N+](=O)[O-])c(Br)c2C)no1 | 40.5 | . | . | . | . | . | .
O=C(O)CCC(=O)Nc1ccc(F)cc1 | . | . | . | . | . | / | /
SMILES | Apaf1 inhib | PAD4 inh | TDP2 inh | PRMT1 FP inh | GSTO1 counter | Apaf-1 inh conf2 | Rh110 quench | others
Cc1cc(C)nc(/N=c2/ssnc2Cl)c1 | 71 | . | . | . | . | 82 | . | Fluor interf inh=.
CCOC(=O)c1cnn(-c2c(Cc3ccccc3)c(C)nc3c(-c4ccccc4)c(C)nn23)c1N | 61.6 | . | . | . | . | 54.8 | . | Fluor interf inh=.
Cc1cccc2[nH]c3c(N4CC=C(c5ccc(F)cc5)CC4)ncnc3c12 | . | . | . | . | . | / | /
O=C(Nc1ccc2c(c1)OCO2)OC1CCC12CCC(c1ccccc1)CC2 (centres undefined) | / | / | . | . | / | / | /
CC(=NNC(=O)CSc1nnc(-c2ccccc2)n1-c1ccccc1)c1cccc([N+](=O)[O-])c1 | / | / | . | . | / | / | /
COC(=O)[C@H](C(C)C)N(CCCc1cn(CC2CCCCC2)nn1)S(=O)(=O)c1ccc(F)cc1Br | / | / | . | . | / | / | /
O=C(NC1=C(Nc2ccc(F)cc2)C(=O)c2ccccc2C1=O)c1ccc(Cl)cc1 | 70 | . | . | . | . | 68 | . | Fluor interf inh=.
CCc1ccc2c(c1)C(=O)C(=O)N2CCS(=O)(=O)c1ccccc1 | . | . | . | . | . | / | /
CCC1(c2ccccc2)NC(=O)N(CC(=O)Nc2cc(Cl)ccc2N2CCN(C)CC2)C1=O (centres undefined) | 58 | . | . | . | / | . | .
COc1ccc2c(c1)CCCN2C(=O)C1CCCN(S(=O)(=O)c2cc(OC)ccc2OC)C1 (centres undefined) | / | / | . | . | / | / | /
CN(Cc1ccccc1)c1oc(-c2ccco2)nc1C#N | 40.9 | . | . | . | . | . | .
CC(Oc1cccc(Cl)c1)C(=O)Nc1cc(S(=O)(=O)N2CCOCC2)ccc1N1CCCCC1 (centres undefined) | 48 | . | . | . | . | 43 | . | Fluor interf inh=.
COc1cc(C(=O)N2CCN(c3cccc(C)c3C)CC2)ccc1OCC(=O)N1CCOCC1 | 51 | . | . | . | / | . | .
O=C(CCNC(=O)c1ccccc1)N=Nc1c(O)[nH]c2ccccc12 | . | . | . | . | . | / | /
COc1ccc(NC(=O)[C@@H](NC(=O)N2C[C@H]3C[C@@H](C2)c2cccc(=O)n2C3)C(C)C)cc1OC | 61.7 | . | . | . | . | . | .
CN1c2cccc3cccc(c23)N(C)C1c1cccs1 | . | . | . | . | . | / | /
COc1ccccc1C(=O)NC(CCSC)C(=O)N1CCC(Cc2ccccc2)CC1 (centres undefined) | 44.0 | . | . | . | . | . | .
CC/C(=C(\c1ccccc1)c1ccc(OCCN(C)C)cc1)c1ccccc1 | 72 | . | . | . | . | . | .
CCC(C)Sc1cccc(-c2nc3cc(C)ccn3c2NC2CCCCC2)c1 (centres undefined) | 40.7 | . | . | . | / | . | .
O=C(OCC#CCSc1nnc(-c2cccc3ccccc23)o1)c1cccc(F)c1 | / | / | . | . | / | / | /
CC(C)C[C@H]1CN(CCCC[C@@H]2CNC(=O)C(=O)N2CC2CCCCC2)C(=O)C(=O)N1CCc1ccccc1 | / | / | . | . | / | / | /
COc1cc(NC(C)CCCN)c2ncccc2c1Oc1ccccc1 (centres undefined) | 70 | . | . | . | . | . | .

Screens (PubChem)
